Laboratory results as given in ChEMBL document CHEMBL1134626, “Synthesis of potent C(2)-symmetric, diol-based hiv-1 protease inhibitors. Investigation of thioalkyl and thioaryl P1/P1' substituents” (J Med Chem, 2001).

Experiments:
[1] = tested on: Human immunodeficiency virus 1; assay: In Vitro anti HIV activity was evaluated in HIV cytopathic assay in MT-4 cells; type: functional; conditions: Human immunodeficiency virus 1, MT4; read-out: ED50 (the source's name)
In short: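 HIV cytopathic assay in MT-4 cells; protection quantified with vital dye XTT; ED50 calculated from percent cytoprotection per compound.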

[2] = Dissociation constant was measured; type: physicochemical
[3] = target: Human immunodeficiency virus type 1 protease (Human immunodeficiency virus 1, UniProt Q72874); assay: Inhibitory activity against HIV protease expressed in Escherichia coli
In short: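 HIV-1 protease cloned and heterologously expressed in E. coli; Ki determined by fluorometric enzyme assay.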

[4] = tested on: Human immunodeficiency virus 1; assay: Compound was evaluated for Antiviral activity against HIV-1; type: functional; conditions: read-out: ED50 (the source's name)
In short: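 HIV cytopathic assay in MT-4 cells; cell protection read out with the vital dye XTT. ED50 taken as the 50% inhibitory concentration, calculated from percent cytoprotection for each compound.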

EC50 [1] | pKa [2] | Ki [3] | Structure (SMILES) | EC50 [4]
1300 nM | – | – | CNC(=O)[C@@H](NC(=O)[C@H](OCc1ccccc1)[C@H](O)[C@@H](O)[C@@H](OCc1ccccc1)C(=O)N[C@H](C(=O)NC)C(C)C)C(C)C | –
> 10000 nM | 9.8 | 16 nM | C=CCS[C@@H](C(=O)NC1c2ccccc2C[C@H]1O)[C@H](O)[C@@H](O)[C@@H](SCC=C)C(=O)N[C@H]1c2ccccc2C[C@H]1O (stereo not given in full) | –
96 nM | – | – | O=C(NC1c2ccccc2C[C@H]1O)[C@H](OCc1ccccc1)[C@H](O)[C@@H](O)[C@@H](OCc1ccccc1)C(=O)N[C@H]1c2ccccc2C[C@H]1O (stereo not given in full) | –
1100 nM | 9.7 | 2.8 nM | O=C(NC1c2ccccc2C[C@H]1O)[C@H](SCc1ccccc1)[C@H](O)[C@@H](O)[C@@H](SCc1ccccc1)C(=O)N[C@H]1c2ccccc2C[C@H]1O (stereo not given in full) | –
27 nM | 6.4 | 0.5 nM | O=C(NC1c2ccccc2C[C@H]1O)[C@H](Sc1cccs1)[C@H](O)[C@@H](O)[C@@H](Sc1cccs1)C(=O)N[C@H]1c2ccccc2C[C@H]1O (stereo not given in full) | –
110 nM | 6 | 2.3 nM | O=C(NC1c2ccccc2C[C@H]1O)[C@H](Sc1ccccc1F)[C@H](O)[C@@H](O)[C@@H](Sc1ccccc1F)C(=O)N[C@H]1c2ccccc2C[C@H]1O (stereo not given in full) | –
260 nM | 6.6 | 1.8 nM | O=C(NC1c2ccccc2C[C@H]1O)[C@H](Sc1ccccc1)[C@H](O)[C@@H](O)[C@@H](Sc1ccccc1)C(=O)N[C@H]1c2ccccc2C[C@H]1O (stereo not given in full) | –
210 nM | 9.2 | 4.3 nM | O=C(NC1c2ccccc2C[C@H]1O)[C@H](SCc1ccccc1F)[C@H](O)[C@@H](O)[C@@H](SCc1ccccc1F)C(=O)N[C@H]1c2ccccc2C[C@H]1O (stereo not given in full) | –
> 10000 nM | 9.6 | 285 nM | O=C(NC1c2ccccc2C[C@H]1O)[C@H](Sc1ccccn1)[C@H](O)[C@@H](O)[C@@H](Sc1ccccn1)C(=O)N[C@H]1c2ccccc2C[C@H]1O (stereo not given in full) | –
– | – | – | CC(C)(C)NC(=O)[C@@H]1CN(Cc2cccnc2)CCN1C[C@@H](O)C[C@@H](Cc1ccccc1)C(=O)N[C@H]1c2ccccc2C[C@H]1O [INDINAVIR] | 73 nM
– | – | – | Cc1c(O)cccc1C(=O)N[C@@H](CSc1ccccc1)[C@H](O)CN1C[C@H]2CCCC[C@H]2C[C@H]1C(=O)NC(C)(C)C [NELFINAVIR] | 56 nM
– | – | – | CC(C)c1nc(CN(C)C(=O)N[C@H](C(=O)N[C@@H](Cc2ccccc2)C[C@H](O)[C@H](Cc2ccccc2)NC(=O)OCc2cncs2)C(C)C)cs1 [RITONAVIR] | 55 nM

Structure (SMILES) | EC50 [1] | pKa [2] | Ki [3] | EC50 [4]
CNC(=O)[C@@H](NC(=O)[C@H](Sc1ccccc1)[C@H](O)[C@@H](O)[C@@H](Sc1ccccc1)C(=O)N[C@H](C(=O)NC)C(C)C)C(C)C | 6300 nM | 6.6 | 1.8 nM | –
CNC(=O)[C@@H](NC(=O)[C@H](Sc1ccccc1F)[C@H](O)[C@@H](O)[C@@H](Sc1ccccc1F)C(=O)N[C@H](C(=O)NC)C(C)C)C(C)C | 3600 nM | 6 | 0.57 nM | –
CNC(=O)[C@@H](NC(=O)[C@H](Sc1cccs1)[C@H](O)[C@@H](O)[C@@H](Sc1cccs1)C(=O)N[C@H](C(=O)NC)C(C)C)C(C)C | 4200 nM | 6.4 | 1 nM | –
